Activity calls are given as the source filed them. The calls are words filed in the database; no cut-off is given here.
Assays:
A549 [1] = assay: Inhibition of colony formation in human A549 cells at 1 nM by crystal violet staining based assay; assay type: functional, cell-based
A-375 [2] = assay: Induction of apoptosis in human A375 cells assessed as increase in caspase-3 levels at 1 uM incubated for 12 hrs by spectrofluorometry; assay type: functional, cell-based
A549 [3] = assay: Induction of apoptosis related protein expression in human A549 cells assessed as increase in Bim expression at 20 uM incubated for 12 hrs by apoptosis antibody array; assay type: functional, cell-based
A549 [4] = assay: Cytotoxicity in human A549 cells assessed as reduction in cell viability incubated for 24 hrs by MTT assay; assay type: functional, cell-based; conditions: Homo sapiens, A549, 24 h; read-out: IC50
Procedure, shortened: (§1)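 MTT viability assay on A375 melanoma, A549 lung adenocarcinoma and WI-38 normal lung fibroblast cells after 24 and 48 h treatment. IC50 values are in µM, expressed as mean ± SD.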

A-375 [5] = assay: Induction of cell cycle arrest in human A375 cells assessed as accumulation at S phase at 10 nM by propodium iodide staining based flow cytometric analysis; assay type: functional
Procedure, shortened: (§2)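 DNA was stained with propidium iodide and analysed by flow cytometry. Histograms give the fraction of cells in G0/G1, S and G2/M phases.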

A549 [6] = assay: Cytotoxicity in human A549 cells assessed as reduction in cell proliferation at 0.001 to 100 uM incubated for 24 to 48 hrs by BrdU incorporation assay; assay type: functional, cell-based
Procedure, shortened: (§3)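 BrdU incorporation assay read colorimetrically. Absorbance of the developed colour is proportional to the BrdU incorporated into cells, taken as a measure of proliferation.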

A549 [7] = assay: Induction of apoptosis related protein expression in human A549 cells assessed as increase in p53 expression at 20 uM incubated for 12 hrs by apoptosis antibody array; assay type: functional, cell-based
A549 [8] = assay: Induction of apoptosis related protein expression in human A549 cells assessed as increase in p21 expression at 20 uM incubated for 12 hrs by apoptosis antibody array; assay type: functional, cell-based
A-375 [9] = assay: Induction of apoptosis in human A375 cells assessed as induction of nuclear changes with DNA fragmentation at 1 uM by Hoechst 33342 nuclear staining based assay; assay type: functional, cell-based
Procedure, shortened: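 Hoechst 33342 nuclear staining of treated A549 or A375 cells. Nuclear condensation and fragmentation were examined by fluorescence microscopy against untreated control.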

A-375 [10] = assay: Cytotoxicity in human A375 cells assessed as reduction in cell viability at 0.001 to 100 uM incubated for 24 to 48 hrs by LDH assay; assay type: functional, cell-based
Procedure, shortened: (§4)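 LDH released into the culture medium after plasma membrane damage was quantified and expressed as percentage cytotoxicity.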

A549 [11] = assay: Induction of apoptosis related protein expression in human A549 cells assessed as increase in Cyt-c expression at 20 uM incubated for 12 hrs by apoptosis antibody array; assay type: functional, cell-based
A549 [12] = assay: Antimetastatic activity in human A549 cells assessed as inhibition of cell migration rate at 1 nM incubated up to 24 hrs by scratch wound healing assay; assay type: functional, cell-based
Procedure, shortened: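 Scratch wound healing assay. The cell-free zone was followed over time up to 24 h, with untreated control wells as reference. Closure was quantified as migration rate.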

A-375 [13] = assay: Induction of apoptosis in human A375 cells assessed as cytochrome-c release after 4 to 12 hrs by spectrophotometry; assay type: functional, cell-based
A549 [14] = assay: Induction of apoptosis related protein expression in human A549 cells assessed as increase in Bad expression at 20 uM incubated for 12 hrs by apoptosis antibody array; assay type: functional, cell-based
A-375 [15] = assay: Induction of mitochondrial membrane potential changes in human A375 cells at 1 uM by JC1 staining based fluorimetry; assay type: functional, cell-based
Procedure, shortened: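 Mitochondrial membrane potential was assessed with the ratiometric dye JC1. Depolarization appears as lower red and higher green fluorescence, and the red/green intensity ratio was quantified.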

A549 [16] = assay: Cytotoxicity in human A549 cells assessed as reduction in cell viability at 0.001 to 100 uM incubated for 24 to 48 hrs by LDH assay; assay type: functional, cell-based; procedure, shortened: as §4
A549 [17] = assay: Induction of morphological changes in human A549 cells assessed as induction of membrane breakage, blebbing and leakage of intracellular components at 1 uM by atomic force microscopy; assay type: functional, cell-based
A549 [18] = assay: Cytotoxicity in human A549 cells assessed as reduction in cell viability incubated for 48 hrs by MTT assay; assay type: functional, cell-based; conditions: Homo sapiens, A549, 48 h; read-out: IC50; procedure, shortened: as §1
A549 [19] = assay: Induction of cell cycle arrest in human A549 cells assessed as accumulation at S phase at 10 nM by propodium iodide staining based flow cytometric analysis (reference value: 25%); assay type: functional; procedure, shortened: as §2
[20] = Antioxidant activity assessed as hydroxyl radical scavenging activity at 1 to 1000 ug/ml incubated for 1 hr; assay type: functional
A-375 [21] = assay: Induction of morphological changes in human A375 cells assessed as induction of membrane breakage, blebbing and leakage of intracellular components at 1 uM by atomic force microscopy; assay type: functional, cell-based
A549 [22] = assay: Induction of apoptosis in human A549 cells at 1 uM by APOP assay; assay type: functional, cell-based
Procedure, shortened: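 APOPercentage dye uptake in treated A549 cells, which stain purple-red in early apoptosis when phosphatidylserine is translocated. Accumulated dye was then quantified against unstained untreated controls.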

A549 [23] = assay: Antimetastatic activity in human A549 cells assessed as reduction in cell invasion at 10 nM by crystal violet staining based transwell chamber assay; assay type: functional
Procedure, shortened: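 Invasion was measured in a transwell chamber, with cells moving across Matrigel toward the lower chamber. Invaded cells were imaged and quantified against untreated control.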

A549 [24] = assay: Antimetastatic activity in human A549 cells assessed as reduction in cell migration at 10 nM by crystal violet staining based transwell chamber assay; assay type: functional
Procedure, shortened: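 Transwell chamber migration assay. Cells migrating to the lower side were imaged and quantified against untreated control.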

A549 [25] = assay: Induction of apoptosis in human A549 cells at 1 uM by acridine orange-ethidium bromide assay; assay type: functional, cell-based
Procedure, shortened: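 Cells were treated at 1 µM and then stained with acridine orange-ethidium bromide. Apoptosis was scored by fluorescence microscopy as a colour shift from green to yellow/red.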

A549 [26] = assay: Induction of apoptosis in human A549 cells assessed as cytochrome-c release after 6 to 8 hrs by Raman spectral imaging analysis; assay type: functional, cell-based
A549 [27] = assay: Induction of cell cycle arrest in human A549 cells assessed as accumulation at G2/M phase at 10 nM by propodium iodide staining based flow cytometric analysis (reference value: 7%); assay type: functional; procedure, shortened: as §2
A549 [28] = assay: Induction of apoptosis in human A549 cells assessed as cytochrome-c release after 4 to 12 hrs by spectrophotometry; assay type: functional, cell-based
A-375 [29] = assay: Cytotoxicity in human A375 cells assessed as reduction in cell proliferation at 0.001 to 100 uM incubated for 24 to 48 hrs by BrdU incorporation assay; assay type: functional, cell-based; procedure, shortened: as §3
A-375 [30] = assay: Inhibition of mitochondrial membrane potential in human A375 cells at 1 uM by TMRE staining based assay; assay type: functional, cell-based
A-375 [31] = assay: Induction of apoptosis in human A375 cells assessed as increase in caspase-8 levels at 1 uM incubated for 12 hrs by spectrofluorometry; assay type: functional, cell-based
A549 [32] = assay: Induction of apoptosis related protein expression in human A549 cells assessed as increase in TNFalpha/beta expression at 20 uM incubated for 12 hrs by apoptosis antibody array; assay type: functional, cell-based
A549 [33] = assay: Induction of DNA fragmentation in human A549 cells after 4 hrs by agarose gel electrophoresis; assay type: functional, cell-based
A549 [34] = assay: Induction of GSH depletion in human A549 cells by fluorimetry; assay type: functional, cell-based
A549 [35] = assay: Induction of apoptosis in human A549 cells assessed as increase in caspase-9 levels at 1 uM incubated for 12 hrs by spectrofluorometry; assay type: functional, cell-based

COc1cc(C2Oc3cc(-c4cc(=O)c5c(O)cc(O)cc5o4)ccc3OC2/C=C2\C(=O)ON=C2c2ccc(Cl)cc2)ccc1O (stereo not given)
inhibition (A549 [1]): Active | Activity (A-375 [2]): Active | Activity (A549 [3]): Active | IC50 (A549 [4]): 2 µM | Activity (A-375 [5]): Active | Activity (A549 [6]): Active | Activity (A549 [7]): Active | Activity (A549 [8]): Active | Activity (A-375 [9]): Active | Activity (A-375 [10]): Active | Activity (A549 [11]): inactive | Activity (A549 [12]): Active | Activity (A-375 [13]): Active | Activity (A549 [14]): Active | Activity (A-375 [15]): Active | Activity (A549 [16]): Active | Activity (A549 [17]): Active | IC50 (A549 [18]): 1.2 µM | Activity (A549 [19]): 40% | Activity [20]: Dose-dependent effect | Activity (A-375 [21]): Active | Activity (A549 [22]): Active | Activity (A549 [23]): Active | Activity (A549 [24]): Active | Activity (A549 [25]): Active | Activity (A549 [26]): Active | Activity (A549 [27]): 29% | Activity (A549 [28]): Active | Activity (A-375 [29]): Active | inhibition (A-375 [30]): Active | Activity (A-375 [31]): inactive | Activity (A549 [32]): Active | Activity (A549 [33]): Active | Activity (A549 [34]): Active | Activity (A549 [35]): Active

Source: ChEMBL document CHEMBL4334468, “Exploring Mitochondria-Mediated Intrinsic Apoptosis by New Phytochemical Entities: An Explicit Observation of Cytochrome c Dynamics on Lung and Melanoma Cancer Cells” (J Med Chem, 2019)
